The values that follow come from ChEMBL document CHEMBL3769399, “Synthesis and cytotoxic activities of some pyrazoline derivatives bearing phenyl pyridazine core as new apoptosis inducers” (Eur J Med Chem, 2016).

Data set [1] in a line: Cytotoxicity against HEK293 cells assessed as cell viability at 10 uM after 24 hrs by MTT assay. Format: cell-based. The following applies: human, read-out: Activity. An outline of the steps:
(§1)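 Human embryonic kidney 293 cells, as normal-cell counterpart, treated at four levels (10, 100, 200, 300). Percentage of viable cells reported with SE at each level, and IC50 estimated.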

Data set [2] is described as follows: Cytotoxicity against HEK293 cells assessed as cell viability at 200 uM after 24 hrs by MTT assay. Format: cell-based. The settings on record: human, read-out: Activity. An outline of the steps: as §1
(Tetrazolium dyes change colour on reduction, which living cells bring about.)

The test system of data set [3] is MCF7. The experiment in a line: Induction of apoptosis in human MCF7 cells assessed as increase in caspase 3 activation at IC50 using Ac-Asp-Glu-Val-Asp-pNA as substrate after 24 hrs by colorimetric assay relative to control. Format: functional. An outline of the steps: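 MCF-7 cells were grown in RPMI with 10% fetal calf serum, penicillin and streptomycin at 37 °C under 5% CO2, then seeded at 5 × 10^5 cells/well and treated for 24 h. After the medium was removed, cells were lysed with lysis buffer and shaken for 10 min. Lysate was added to caspase-3 reaction buffer containing diluted substrate. The increase in A405 was read over 30 min and expressed relative to untreated controls.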

Data set [4] relates to HepG2. The data set is described as follows: Antiproliferative activity against human HepG2 cells assessed as cell viability after 24 hrs by MTT assay. The settings on record: HepG2, 24 h. Format: functional, cell-based. An outline of the steps: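 HepG2 grown as monolayer in DMEM plus 10% fetal calf serum and penicillin/streptomycin at 37 °C, 5% CO2. Plated overnight at 10^3 cells/well and exposed 24 h to five levels (0–100) diluted in complete medium from a 1% DMSO stock. WST-1 absorbance at 450 nm gave blank-corrected % viability versus untreated control, from which IC50 was derived.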

Data set [5] deals with HEK293. The data set is described as follows: Cytotoxicity against HEK293 cells assessed as cell viability after 24 hrs by MTT assay. It is filed as cell-based. The settings on record: Homo sapiens, HEK293, 24 h. An outline of the steps: as §1
Data set [6] has as its system MCF7. The experiment in a line: Antiproliferative activity against human MCF7 cells assessed as cell viability after 24 hrs by MTT assay. Format: functional, cell-based. The settings on record: MCF7, 24 h. An outline of the steps:
(§2)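 Monolayers in DMEM (A549) or RPMI (MCF-7) with 10% fetal calf serum, penicillin and streptomycin at 37 °C and 5% CO2. Seeded overnight at 10^3 cells/well, then dosed at 0–100 from a serum-free stock in 1% DMSO diluted in complete medium. After 24 h, viability was read by WST-1 premix at 450 nm and blank-corrected against untreated cells. IC50 given as mean with standard error.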

The subject of data set [7] is HepG2. The data set is described as follows: Induction of necrosis in human HepG2 cells at 10 uM by annexin V-FITC/ethidium homodimer III staining-based flow cytometry relative to control. It is filed as functional. An outline of the steps: (§3)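 Treated cells at 2–3×10^5/mL were resuspended in 1X binding buffer and stained with FITC-Annexin V (apoptosis) plus Ethidium Homodimer III (necrosis) for 15 min at room temperature in the dark. Buffer was added and FACS was read within 1 h. Percent induction is the compound's apoptotic or necrotic fraction minus that of untreated negative control.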
A general note: In flow cytometry, cells or beads pass a laser one at a time.

A short description of data set [8]: Antiproliferative activity against human Caco2 cells assessed as cell viability at 10 uM after 24 hrs by MTT assay. Format: functional. The following applies: Caco-2, 24 h, read-out: Activity. An outline of the steps:
(§4)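 CaCo-2 kept in RPMI with 10% fetal calf serum and antibiotics at 37 °C, 5% CO2. Cells were seeded at 10^3 per well overnight, then treated 24 h at 0, 5, 10, 50 and 100, diluted from a stock containing 1% DMSO. Viability came from WST-1 read at 450 nm, blank-subtracted and normalised to untreated cells.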

Data set [9] has as its system Caco-2. The experiment in a line: Induction of necrosis in human Caco2 cells at 10 uM by annexin V-FITC/ethidium homodimer III staining-based flow cytometry relative to control. Format: functional. An outline of the steps: as §3
For data set [10], the system named is Caco-2. The data set is described as follows: Induction of apoptosis in human Caco2 cells at 10 uM by annexin V-FITC/ethidium homodimer III staining-based flow cytometry relative to control. Format: functional. An outline of the steps: as §3
Data set [11] in a line: Cytotoxicity against HEK293 cells assessed as cell viability at 300 uM after 24 hrs by MTT assay. Format: cell-based. The settings on record: human, read-out: Activity. An outline of the steps:
as §1

For data set [12], the system named is MCF7. The data set is described as follows: Induction of apoptosis in human MCF7 cells at 10 uM by annexin V-FITC/ethidium homodimer III staining-based flow cytometry relative to control. Format: functional. An outline of the steps: as §3
The test system of data set [13] is HepG2. The experiment in a line: Induction of apoptosis in human HepG2 cells at 10 uM by annexin V-FITC/ethidium homodimer III staining-based flow cytometry relative to control. It is filed as functional. An outline of the steps: as §3
Data set [14] relates to MCF7. The data set is described as follows: Induction of necrosis in human MCF7 cells at 10 uM by annexin V-FITC/ethidium homodimer III staining-based flow cytometry relative to control. It is filed as functional. An outline of the steps: as §3
Data set [15] can be described thus: Antiproliferative activity against human Caco2 cells assessed as cell viability after 24 hrs by MTT assay. The following applies: Caco-2, 24 h. It is filed as functional, cell-based. An outline of the steps:
as §4

Data set [16] has as its system A549. The experiment in a line: Antiproliferative activity against human A549 cells assessed as cell viability after 24 hrs by MTT assay. It is filed as functional, cell-based. The following applies: A549, 24 h. An outline of the steps:
as §2

The nature of data set [17]: Cytotoxicity against HEK293 cells assessed as cell viability at 100 uM after 24 hrs by MTT assay. It is filed as cell-based. The settings on record: human, read-out: Activity. An outline of the steps:
as §1

pIC50: −log10 of the molar value. Some results are limits rather than exact numbers.

In general, pIC50 refers to the IC50 on a negative log10 scale, so that one unit is a factor of ten. Turning to `FC(F)(F)c1ccc(C2CC(c3ccc(Cl)cc3)=NN2c2ccc(-c3ccccc3)nn2)cc1` (configuration not stated), in data set [1], the viability at 24 h, 10 µM turned out to be 92.7%. For the same compound, in data set [2], the viability at 24 h, 200 µM worked out at 84.6%. The “fold change (FC)” value in data set [3] was 5. For the same compound, the negative logarithm of the IC50 (pIC50) was 5.08 in data set [4]; under 3.52 in [5]; 5.78 in [6]; 5.00 in data set [15]; under 4.00 in data set [16]. Besides, the Activity is 4.97% in data set [7]; 1.87% in data set [9]; 13.4% in data set [10]; 27.2% in [12]; 24.8% in [13]; 1.26% in data set [14]. The viability at 10 µM in data set [8] was determined as 50%. The viability at 24 h, 300 µM in [11] is 79.1%. In data set [17], the viability at 24 h, 100 µM was found to be 87.7%.
